Measured values reported in ChEMBL document CHEMBL1133504 (J Med Chem, 2000).

Key:
Syrian golden hamster = test: Suppression of Hamster ethanol intake by 0.07 mmol o.d. i.p.; type: functional, Mesocricetus auratus
Outline: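 Male Syrian golden hamsters (80-120 g) at 23 °C on a 12/12-h cycle had free access to chow, water and 15% ethanol. Baseline was 6 days of daily ip saline with 0.5% DMSO. Then 0.07 mmol ip daily for 6 days. 24-h ethanol intake recorded. Mean ± SD of 4-6 hamsters.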

[1] = test system: Aldehyde dehydrogenase, mitochondrial (Mesocricetus auratus); test: Accumulation of 5 HIAL in isolated Hamster Liver Mitochondria at 9 uM.
[2] = test system: Aldehyde dehydrogenase, mitochondrial (Mesocricetus auratus); test: Accumulation of 5 HIAL in isolated Hamster Liver Mitochondria at 3 uM.
[3] = Evaluated for Pharmacokinetic property: Area under the curve; type: ADME; design: concentration or dose not given beside the values
[4] = test system: Aldehyde dehydrogenase, mitochondrial (Mesocricetus auratus); test: Accumulation of 5 HIAL in isolated Hamster Liver Mitochondria at 0.9 uM.
[5] = Evaluated for time required to reach maximum concentration in plasma; type: ADME
[6] = test system: Aldehyde dehydrogenase, mitochondrial (Mesocricetus auratus); test: Accumulation of 5 HIAL in isolated Hamster Liver Mitochondria at 0.3 uM.
[7] = target: Monoamine oxidase (Mesocricetus auratus); test: Inhibition of Hamster Liver mitochondrial Monoamine oxidase.
Mesocricetus auratus [8] = organism: Mesocricetus auratus; test: Evaluated for percentage inhibition of 5-HIAA formation in isolated Hamster Liver Mitochondria at the 9 uM
Mesocricetus auratus [9] = organism: Mesocricetus auratus; test: Evaluated for the 5-HIAL accumulation in isolated Hamster Liver Mitochondria at the 3 uM

Compound	Control [1]	Control [2]	AUC [3]	Control [4]	Tmax [5]	Control [6]	IC50 [7]	Suppression (Syrian golden hamster)	inhibition (Mesocricetus auratus [8])	Control (Mesocricetus auratus [9])
O=c1c(-c2ccc(O)cc2)coc2cc(OCCCCCCBr)ccc12	74%	108%	62 nM hr ml	112%	2 h	144%	2 µM	29%		
O=c1cc(-c2ccccc2)oc2c(O)c(O)ccc12 [7,8-DIHYDROXYFLAVONE]			111 nM hr ml		0.5 h			0%		79.1%
O=c1c(-c2ccc(O)cc2)coc2cc(O[C@@H]3O[C@H](CO)[C@@H](O)[C@H](O)[C@H]3O)ccc12 [DAIDZIN]			120 nM hr ml		1 h			62%		
O=C(O)CCCCCCCCCCOc1ccc2c(=O)c(-c3ccc(O)cc3)coc2c1			56 nM hr ml		0.5 h			86%		
O=C(O)CCCCCOc1ccc2c(=O)c(-c3ccc(O)cc3)coc2c1			77 nM hr ml		0.5 h			69%		
O=C(O)CCCCCCCCCOc1ccc2c(=O)c(-c3ccc(O)cc3)coc2c1	129%	189%	73 nM hr ml	233%	0.5 h	234%	10 µM	84%		
COc1ccc(-c2coc3cc(O)cc(O)c3c2=O)cc1 [BIOCHANIN]			99 nM hr ml		1 h			0%		
O=c1cc(-c2ccccc2)oc2cc(O)cc(O)c12 [CHRYSIN]			110 nM hr ml		1 h			0%		
O=C(O)CCCCCCOc1ccc2c(=O)c(-c3ccc(O)cc3)coc2c1	192%	228%	68 nM hr ml	265%	0.5 h	310%	2.1 µM	69%		
O=c1c(-c2ccc(O)cc2)coc2cc(OCCC3OCCCO3)ccc12	86.1%	141%	99 nM hr ml	176%	0.5 h	165%	7 µM	32%		

Further lines, with some results ahead:

Control [1]	Control [2]	AUC [3]	Control [4]	Tmax [5]	Control [6]	IC50 [7]	Compound	Suppression (Syrian golden hamster)	inhibition (Mesocricetus auratus [8])	Control (Mesocricetus auratus [9])
17.8%	34.3%	38 nM hr ml	62.9%	1 h	88.6%	0.3 µM	CCOc1ccc2c(=O)c(-c3ccc(O)cc3)coc2c1	0%		
		130 nM hr ml		1 h			O=c1c(-c2ccc(O)cc2)coc2cc(O)ccc12 [DAIDZEIN]	22%	80.6%	
		134 nM hr ml		1 h			O=c1c(-c2ccc(O)cc2)coc2cc(O)cc(O)c12 [GENISTEIN]	0%		
30.5%	63%	141 nM hr ml	97.5%	0.5 h	112%	1.7 µM	O=c1c(-c2ccc(O)cc2)coc2cc(OCC(O)CO)ccc12 (stereo not drawn)	0%		
42.9%	87.7%	68 nM hr ml	116%	2 h	112%	4 µM	O=c1c(-c2ccc(O)cc2)coc2cc(OCCCCBr)ccc12	14%		
26.7%	56.1%	29 nM hr ml	91%	1 h	106%	0.45 µM	C=CCOc1ccc2c(=O)c(-c3ccc(O)cc3)coc2c1	0%		
20.5%	34.7%	73 nM hr ml	57.8%	2 h	75.8%	0.15 µM	O=c1c(-c2ccc(O)cc2)coc2cc(OCCCBr)ccc12	0%		
